# Screens: PubChem, The Scripps Research Institute Molecular Screening Center
# Only some compounds are listed: those with a hit (about 2.7% of all), similar ones and a draw of the others.
# CTSL1 counter: blocks F. hepatica cathepsin L1 in PFM18AAP counter-screen | actives 0.49% (n = 300,000) | recombinant F. hepatica cathepsin L1, Z-Leu-Arg-MCA fluorescence | inhibition, % at 5.96 µM;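 active = inhibition above the mean of all tested compounds plus 3 SD, set per screening campaign, cut at about 17% in these data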;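 note: 0% = plate median of test compound wells and 100% = 1 µM Z-Phe-Ala-diazomethylketone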
# IMP-1 inhibitor: blocks Pseudomonas aeruginosa IMP-1 metallo-beta-lactamase. purified IMP-1, nitrocefin hydrolysis, epi-absorbance fluorescence. inhibition, % at 5.6 µM. actives 0.45% (n = 290,000);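 active = inhibition above the mean plus 3 SD of all compounds in the same screening run, cut at about 4.5% in these data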;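 note: 0% = IMP-1 with DMSO and 100% = DMSO wells lacking enzyme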
#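 system = purified recombinant IMP-1 beta-lactamase | amount = 0.2 nM IMP-1, as dispensed | medium = HEPES buffer pH 7.1 with ZnSO4 and Brij 35 | times = 25 °C, 15 min preincubation, 25 min reaction | detection = plate fluorescence quenching by hydrolysis product, ex 480/em 530 nm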
# M18AAP inhibitor: blocks P. falciparum M18 aspartyl aminopeptidase; actives 1.2% (n = 290,000); inhibition, % at 7.35 µM; recombinant PfM18AAP, H-Glu-NHMec fluorogenic cleavage;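 active = inhibition above the campaign mean inhibition over all tested compounds plus 3 SD, cut at about 28% in these data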;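 note: 0% = plate median of test compound wells and 100% = 2 mM ZnCl2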
# VIM-2 inh: inhibitors of Pseudomonas aeruginosa VIM-2 metallo-beta-lactamase; actives 0.89% (n = 290,000); AID 1527; inhibition, % at 5.6 µM; purified VIM-2, nitrocefin hydrolysis, epi-absorbance fluorescence;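 active = inhibition above the mean of all tested compounds plus 3 SD, cutoff set per screening run, cut at about 7.5% in these data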;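 note: red hydrolysis product quenches plate fluorescence so inhibitors raise well fluorescence; 0% = enzyme with DMSO and 100% = DMSO without enzyme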
# The depositor's hits bear a star; . = not tested or not shown.
SMILES,CTSL1 counter,IMP-1 inhibitor,M18AAP inhibitor,VIM-2 inh
O=C(COC(=O)[C@H](Cc1ccccc1)N1C(=O)c2ccccc2C1=O)Nc1ccc2c(c1)OCO2,23*,-4,6,-2
CCNC(=O)C1CCCN1C(=O)C(CCCN=C(N)N)NC(=O)C(CC(C)C)NC(=O)C(Cc1cn(Cc2ccccc2)cn1)NC(=O)C(Cc1ccc(O)cc1)NC(=O)C(CO)NC(=O)C(Cc1c[nH]c2ccccc12)NC(=O)C(Cc1cnc[nH]1)NC(=O)C1CCC(=O)N1 (stereo not given),40*,-1,1,-1
Cc1cccc(C)c1NC(=O)CSc1nc2ccccc2c(=O)[nH]1,-3,-3,-1,-3
O=C(NCc1ccc2c(c1)OCO2)c1ccc(COc2cccc(Cl)c2)o1,22*,-5,-3,-1
CCNc1ccc(C(=O)OCC(=O)NC(=O)NCC(C)C)cc1[N+](=O)[O-],9,-2,7,-3
Cc1ccccc1N1C(=O)C(Cl)=C(N2CCOCC2)C1=O,2,-1,20,1
CN(C1=C(N2CCOCC2)C(=O)c2ccccc2C1=O)c1ccccc1,62*,-2,-5,-3
Cc1ccc([N+](=O)[O-])cc1NC(=S)NC(=O)C(C)(C)C,1,5.1*,-20,3
CC(CCN1CCN=C1Nc1ccccc1)c1ccccc1 (stereo not given),1,-2,-3,-3
c1cc(Nc2cccc3nccnc23)c2nccnc2c1,5,-2,3,8.6*
Cc1nnc(SCC(=O)Nc2sc3c(c2C(N)=O)CCCC3)[nH]c1=O,-2,0,29*,2
Cc1cccc(NC(=O)c2cc3c(=O)n4ccccc4nc3s2)c1,3,-1,-11,1
CC(=O)Nc1ccc(NC(=O)CC2SC(=O)N(CC(=O)c3ccccc3)C2=O)cc1 (stereo not given),96*,2,-56,3
Cc1nc(C)c(-c2ccnc(/N=C/NO)n2)s1,4,-3,-5,1
COc1ccc(Nc2cc(C)nc3ncnn23)cc1Cl,-2,-5,0,9.4*
C=CCn1c(SCC(=O)N2CCN(C(=O)c3ccco3)CC2)nc2sc(CC)cc2c1=O,3,-1,-4,12*
C=CC(C)n1c(Br)nc2c1c(=O)[nH]c(=O)n2C (stereo not given),-1,-3,2,-2
COC(=O)c1ccc(-c2ccco2)n1Cc1nc(-c2ccc(OC)c(OC)c2)oc1C,19*,0,-12,1
O=C1CCCC(O)=C1N=Nc1c(Cl)cc(C(F)(F)F)cc1Cl,0,1,28*,-1
CCN(CC)CCOc1nc(C)nc2c1oc1ccccc12,0,-3,11,8.6*
COCCNC(=S)Nc1ccc([N+](=O)[O-])cc1C,5,-3,6,0
COc1ccc(CNC(=O)Oc2ccccc2)cc1Cl,19*,-3,0,-1
CN(C)c1ccc(/C=C(\NC(=O)c2ccccc2)C(=O)NCCCn2ccnc2)cc1,-5,5.4*,7,-2
O=C(CSc1nc2[nH]ncc2c(=O)n1-c1ccccc1)NCCc1ccccc1,-2,0,15,-2
O=C(O)C1C2CCC(O2)C1C(=O)NCc1ccc(Cl)cc1 (stereo not given),1,-1,-3,-1
SMILES,CTSL1 counter,IMP-1 inhibitor,M18AAP inhibitor,VIM-2 inh
O=C1CCCCC1c1cccc2ccccc12 (stereo not given),0,1,-10,0
Cc1nnc(NC(=O)CSc2nnc(-c3ccco3)n2C(C)C)s1,0,2,-7,0
COc1cccc(C(=O)NNC2OC(CO)C(O)C2O)c1 (stereo not given),19*,-2,-3,-2
O=C(Oc1ccc(/C=N/Nc2nc(N3CCCCC3)nc(N3CCCCC3)n2)cc1)c1ccco1,-2,-4,2,-4
O=C(c1ccc2c(c1)OCCO2)N1CCN(Cc2ccccc2)CC1,2,-2,0,-3
Cc1cc(C(=O)CCl)c(C)n1CCc1ccccc1,17*,-2,1,-2
Cc1ccc(C(=O)CSc2ncn[nH]2)cc1,-2,-1,22,-3
COCCn1cnnc1SCC(=O)c1ccc(S(=O)(=O)N2CCCC2)cc1,-4,-3,7,-1
CCOC(=O)C1=C(C)N=c2s/c(=C/c3cccc([N+](=O)[O-])c3O)c(=O)n2C1c1ccccc1 (stereo not given),-3,-6,0,8.1*
O=c1[nH]c(Nc2ccc(F)cc2)cc2ccccc12,58*,-4,8,-4
CCc1sc(C(=O)Nc2cccnc2)cc1Br,1,-2,6,-4
CCOC(=O)c1cnc2c(C(F)(F)F)cccc2c1N1CCN(C)CC1,4,-2,6,5
Cc1cc(OCC(=O)Nc2ccc(CCO)cc2)c2c(C)c(C)c(=O)oc2c1,2,-3,8,5
C=CCn1c(SCC(=O)NC2CCCC2)nc2c([nH]c3ccccc32)c1=O,-2,-2,9,-3
CC1(C)Cc2c(sc3ncnc(N)c23)CO1,-2,1,14,0
O=C1CSC(=S)N1c1cccc(Cl)c1,2,2,18,0
COCCSc1nc(N)c2c3c(sc2n1)CN(C)CC3,-1,-2,-1,-2
Nc1cccc2c1C(=O)N(CCOc1ccccc1F)C2=O,0,6.8*,-4,1
CCCCNC(=O)NNC(=O)c1ccoc1C,-1,-2,26,-5
Cc1ccc(-c2n[nH]c(=O)c3ccccc23)cc1S(=O)(=O)N(C)CCO,-5,0,-1,1
COC(=O)COc1ccc2oc(=O)cc(-c3cc4cccc(OC)c4o3)c2c1,-2,9.7*,0,-2
O=C(O)C1=C(C(=O)N2CCN(C(=O)c3ccco3)CC2)CCCC1,2,12*,0,3
CCOc1cc(/C=C\[N+](=O)[O-])ccc1OCC(=O)Nc1ccccc1C,-2,-1,1,2
O=C(COc1cccc(Cl)c1)N/N=C\c1cc2ccccc2nc1Cl,4,-2,2,-3
O=C(Nc1cc([N+](=O)[O-])ccc1O)c1cccc(C(=O)Nc2cc([N+](=O)[O-])ccc2O)c1,2,26*,-1,-1
SMILES,CTSL1 counter,IMP-1 inhibitor,M18AAP inhibitor,VIM-2 inh
CCOc1ccc(-n2c(SCC(=O)N3CCC(C(=O)O)CC3)nc3ccccc3c2=O)cc1,8,-2,0,0
CCc1ccc(N=CC2=C(O)CC(c3ccco3)CC2=O)cc1 (stereo not given),17*,-4,23,-1
CCn1c(=O)c2cc(C(=O)NCCOC)sc2c2ccccc21,-4,-5,5,8.3*
Cc1ccccc1C(=O)NC1CCN(C(=O)N(c2ccccc2)c2ccccc2)CC1,0,4.6*,-2,0
COc1cc(C(=O)Nc2ccccc2C(=O)Nc2ccccn2)cc(OC)c1OC,-3,0,-1,1
N#Cc1c(-c2ccccc2)cc(-c2cccs2)nc1SCC(=O)O,0,-5,4,1
O=C1OCC(c2ccccc2)=C1c1ccc(S(=O)(=O)N2CCOCC2)s1,4,44*,9,0
